Measured values gathered from unrelated publications.
Compare with care: the assays were run in different laboratories.
Target: Dual specificity mitogen-activated protein kinase kinase 2 (MAP2K2, Homo sapiens, UniProt P36507)

| SMILES | read-out | method | concentration | remaining binding [%] |
| --- | --- | --- | --- | --- |
| C[C@@]1(Cc2ccc(C#N)cc2)C(=O)N(c2cc(Cl)cc(Cl)c2)c2ncc(C(=O)NC3(c4nc(C5CCC5)no4)CC3)n21 | cell-free assay | competition with immobilised ligand | 1 µM | 99 |
| C[C@@H]1CN(c2ccc3ncc(-c4ccc5[nH]nc(C6CC6)c5c4)n3n2)C[C@H](C)O1 | binding | competition with immobilised ligand | 50 nM | 72 |
| N[C@H]1CCN(c2nccc(-c3cnn4ncccc34)n2)C1 | binding | – | 1 µM | 100 |
| Cc1noc([C@H]2C[C@@H](c3ccc(C(F)(F)F)cc3)CN(C(=O)N3CCS(=O)(=O)C3)C2)n1 | cell-free assay | competition with immobilised ligand | 1 µM | 90 |
| Cc1cnn2ncc(-c3ccnc(N(C)C)n3)c2c1 | binding | – | 1 µM | 100 |
| C[C@@H](c1ccc(-n2cnc3c(N)ncnc32)cc1)N1CCc2nn(C)c(Cc3ccccc3)c2C1=O | binding | competition with immobilised ligand | 0.1 µM | 92 |
| c1cnn2ncc(-c3ccnc(N4CCC45COC5)n3)c2c1 | binding | – | 1 µM | 81 |
| C[C@@H]1CN(c2cc(-c3n[nH]c4ccc(OC5(C)CC5)cc34)ncn2)C[C@H](C)O1 | cell-free assay | competition with immobilised ligand | 0.1 µM | 85 |
| CN(C)c1nccc(-c2cnc3ncccn23)n1 | binding | – | 1 µM | 65 |
| Cc1cnc(Nc2ccc(C(=O)N3CCC(N4CCCC4)CC3)cc2)nc1-c1cc2ccccc2s1 | binding | competition with immobilised ligand | 1 µM | 26 |
| Nc1ncc2c(n1)-c1c([nH]c3ccc(C#CC4CC4)cc13)CCCC2 | binding | competition with immobilised ligand | 1 µM | 96 |
| CC(=O)Nc1c(C(C)=O)c(=O)n(C)c2nc(-c3ccc(Cl)cc3Cl)c(-c3ccc(Cl)cc3)cc12 | cell-free assay | competition with immobilised ligand | 1 µM | 100 |
| CC(C)(C)c1ccc(-c2nc(CBr)nn2-c2cccc(O)c2)cc1 | cell-free assay | competition with immobilised ligand | 10 µM | 90 |
| COc1cnc(Nc2cccc(S(N)(=O)=O)c2)nc1N1CCN(c2ccccc2)CC1 | binding | competition with immobilised ligand | 1 µM | 83 |
| CO[C@@H](C)c1c(Nc2ccc([C@@H](N(C)C(=O)C3CCS(=O)(=O)CC3)C(F)(F)F)cc2)cnc2cc(Cl)nn12 | cell-free assay | competition with immobilised ligand | 1 µM | 97 |
| c1cncc(-c2cccc(Nc3nccc(NC4CCCCC4)n3)c2)c1 | binding | competition with immobilised ligand | 10 µM | 83 |
| CC(=O)N1CCC(c2ccc(C(=O)NC(=N)N)cc2C(F)(F)F)CC1 | cell-free assay | competition with immobilised ligand | 1 µM | 96 |
| F[C@@H]1CCN(c2nccc(-c3cnn4ncccc34)n2)C1 | binding | – | 1 µM | 88 |
| O=C(NCC1CCOCC1)c1n[nH]cc1NC(=O)c1c(F)cccc1F | binding | competition with immobilised ligand | 1 µM | 100 |
| O=C(c1ccc(Nc2nccc(-c3cc4ccccc4s3)n2)cc1)N1CCC(N2CCCC2)CC1 | binding | competition with immobilised ligand | 1 µM | 60 |
| O=C(O)[C@@H]1[C@@H](Cn2nnc3ccccc3c2=O)CC[C@H]1C(=O)c1ccc(OCCC2CCOCC2)cc1 | cell-free assay | competition with immobilised ligand | 1 µM | 100 |
| CN(C)c1ncc(F)c(-c2cnn3ncccc23)n1 | binding | – | 1 µM | 74 |
| COc1cnc(Nc2cccc(S(N)(=O)=O)c2)nc1N1CCN(c2ccccc2)C(=O)C1 | binding | competition with immobilised ligand | 1 µM | 94 |
| O=C(NCCCN1CCOCC1)c1ccc(Nc2nccc(-c3cc4ccccc4s3)n2)cc1 | binding | competition with immobilised ligand | 1 µM | 79 |
